Data set [1] deals with Protease (Human immunodeficiency virus 1, UniProt Q9YQ12, A71V/I50V). The data set is described as follows: Binding affinity to drug-resistant HIV-1 protease I50V/A71V mutant expressed in Escherichia coli TAP-106 cells assessed as inhibition constant using a EDANS/DABCYL FRET-peptide substrate preincubated for 1 hr followed by substrate addition measured after 1 hr by fluorogenic assay.

The nature of a further data set: in vitro. The following applies: human.
Data set [2] addresses Protease (Human immunodeficiency virus 1, UniProt Q9YQ12, I84V). Nature of the data set: Binding affinity to drug-resistant HIV-1 protease I84V mutant expressed in Escherichia coli TAP-106 cells assessed as inhibition constant using a EDANS/DABCYL FRET-peptide substrate preincubated for 1 hr followed by substrate addition measured after 1 hr by fluorogenic assay.
Data set [3] deals with Human immunodeficiency virus 1. Nature of the data set: Antiviral activity against wild-type HIV-1 NL4-3 infected in human TZM-bl cells using virus particles harvested from 18 hrs drug-treated HEK293T cells harboring viral transfection assessed as reduction in viral infection measured after 48 hrs in TZM-bl cells by luciferase based assay. In kind it is functional, organism-based. The following applies: Human immunodeficiency virus 1, NL4-3, TZM-bl.

A short description of data set [4]: Cytotoxicity against HEK293T cells incubated for 48 hrs by absorbance based assay. In kind it is toxicity, cell-based, HEK-293T. The following applies: human, HEK293T cells.
Data set [5] is described as follows: Binding affinity to drug-resistant HIV-1 protease I13V/G16E/V32I/L33F/K45I/M46I/V82F/I84V/A71V/L76V mutant expressed in Escherichia coli TAP-106 cells assessed as inhibition constant using a EDANS/DABCYL FRET-peptide substrate preincubated for 1 hr followed by substrate addition measured after 1 hr by fluorogenic assay. Further details: species or system Human immunodeficiency virus 1.

Data set [6] can be described thus: Binding affinity to drug-resistant HIV-1 protease I13V/G16E/V32I/L33F/K45I/M46I/V82F/I84V/A71V/L76V/I54L mutant expressed in Escherichia coli TAP-106 cells assessed as inhibition constant using a EDANS/DABCYL FRET-peptide substrate preincubated for 1 hr followed by substrate addition measured after 1 hr by fluorogenic assay. Also on record: species or system Human immunodeficiency virus 1.

Data set [7] is described as follows: Binding affinity to drug-resistant HIV-1 protease I13V/G16E/V32I/L33F/K45I/M46I/V82F/I84V mutant expressed in Escherichia coli TAP-106 cells assessed as inhibition constant using a EDANS/DABCYL FRET-peptide substrate preincubated for 1 hr followed by substrate addition measured after 1 hr by fluorogenic assay. Also on record: species or system Human immunodeficiency virus 1.

The test system of data set [8] is Human immunodeficiency virus 1. The data set is described as follows: Selectivity ratio of EC50 for drug-resistant HIV-1 harboring RT mutation/protease I13V/G16E/V32I/L33F/K45I/M46I/A71V/L76V/V82F/I84V mutant infected in human TZM-bl cells to EC50 for wild-type HIV-1 NL4-3 infected in human TZM-bl cells. In kind it is functional.
Data set [9] deals with Human immunodeficiency virus 1. Nature of the data set: Antiviral activity against drug-resistant HIV-1 harboring protease L10F/I15V/M46I/I47V/I50V/F53L/A71V/V82I/I84V/L89T mutant infected in human TZM-bl cells using virus particles harvested from 24 hrs drug-treated human CEM cells infected with virus assessed as reduction in viral infection measured after 48 hrs in TZM-bl cells by Firefly luciferase based assay. In kind it is functional, organism-based. The following applies: Human immunodeficiency virus 1, TZM-bl. An outline of the steps: (§1)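 Virus stocks grown by infecting 3 × 10^6 CEM cells with virus at 37 °C for 2–3 h, then RPMI with medium changes every 48 h until CPE. Infected CEM cells plated onto five-fold serial inhibitor dilutions in RPMI (top 100 μM).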

Data set [10] concerns Human immunodeficiency virus 1. The data set is described as follows: Antiviral activity against drug-resistant HIV-1 harboring protease L10F/V11I/I13V/V32I/L33F/K43T/M46L/I54L/A71V/V82I/I84V/L89M/T91S/Q92R mutant infected in human TZM-bl cells using virus particles harvested from 24 hrs drug-treated human CEM cells infected with virus assessed as reduction in viral infection measured after 48 hrs in TZM-bl cells by Firefly luciferase based assay. In kind it is functional, organism-based. To be noted: Human immunodeficiency virus 1, TZM-bl. An outline of the steps:
as §1

The subject of data set [11] is Human immunodeficiency virus 1. The data set is described as follows: Selectivity ratio of EC50 for drug-resistant HIV-1 harboring protease L10F/I13V/L33F/K45R/M46I/I47V/I50V/F53L/I54L/I66F/A71V/T74A/L76S/V82I mutant infected in human TZM-bl cells to EC50 for wild-type HIV-1 NL4-3 infected in human TZM-bl cells. In kind it is functional.
Data set [12] deals with Human immunodeficiency virus 1. The data set is described as follows: Antiviral activity against drug-resistant HIV-1 harboring protease L10F/I13V/L33F/K45R/M46I/I47V/I50V/F53L/I54L/I66F/A71V/T74A/L76S/V82I mutant infected in human TZM-bl cells using virus particles harvested from 24 hrs drug-treated human CEM cells infected with virus assessed as reduction in viral infection measured after 48 hrs in TZM-bl cells by Firefly luciferase based assay. To be noted: Human immunodeficiency virus 1, TZM-bl. In kind it is functional, organism-based. An outline of the steps:
as §1

For data set [13], the system named is Human immunodeficiency virus 1. Nature of the data set: Antiviral activity against drug-resistant HIV-1 harboring RT mutation/protease I13V/G16E/V32I/L33F/K45I/M46I/A71V/L76V/V82F/I84V mutant infected in human TZM-bl cells using virus particles harvested from 24 hrs drug-treated human CEM cells infected with virus assessed as reduction in viral infection measured after 48 hrs in TZM-bl cells by Firefly luciferase based assay. In kind it is functional, organism-based. The following applies: Human immunodeficiency virus 1, TZM-bl. The essentials: as §1

Data set [14] deals with Human immunodeficiency virus 1. The data set is described as follows: Selectivity ratio of EC50 for drug-resistant HIV-1 harboring protease L10F/I15V/M46I/I47V/I50V/F53L/A71V/V82I/I84V/L89T mutant infected in human TZM-bl cells to EC50 for wild-type HIV-1 NL4-3 infected in human TZM-bl cells. In kind it is functional.
For data set [15], the system named is Human immunodeficiency virus 1. Nature of the data set: Selectivity ratio of EC50 for DRV-resistant HIV-1 infected in human TZM-bl cells to EC50 for wild-type HIV-1 NL4-3 infected in human TZM-bl cells. In kind it is functional.
In data set [16] the test system is Human immunodeficiency virus 1. The data set is described as follows: Selectivity ratio of EC50 for drug-resistant HIV-1 harboring Gag mutation/protease I13V/G16E/V32I/L33F/K45I/M46I/A71V/L76V/V82F/I84V mutant infected in human TZM-bl cells to EC50 for wild-type HIV-1 NL4-3 infected in human TZM-bl cells. In kind it is functional.
Data set [17] relates to Human immunodeficiency virus 1. The data set is described as follows: Antiviral activity against drug-resistant HIV-1 harboring protease L10F/L33F/M46I/I47V/I50V/F53L/L63P/A71V/L76S/V82I/I85V/L89I mutant infected in human TZM-bl cells using virus particles harvested from 24 hrs drug-treated human CEM cells infected with virus assessed as reduction in viral infection measured after 48 hrs in TZM-bl cells by Firefly luciferase based assay. The following applies: Human immunodeficiency virus 1, TZM-bl. In kind it is functional, organism-based.

For data set [18], the system named is Human immunodeficiency virus 1. The data set is described as follows: Antiviral activity against wild-type HIV-1 NL4-3 infected in human TZM-bl cells using virus particles harvested from 24 hrs drug-treated human CEM cells infected with virus assessed as reduction in viral infection measured after 48 hrs in TZM-bl cells by Firefly luciferase based assay. In kind it is functional, organism-based. To be noted: Human immunodeficiency virus 1, NL4-3, TZM-bl. The essentials: as §1

The test system of data set [19] is Human immunodeficiency virus 1. Nature of the data set: Selectivity ratio of EC50 for drug-resistant HIV-1 harboring protease L10F/L33F/M46I/I47V/I50V/F53L/L63P/A71V/L76S/V82I/I85V/L89I mutant infected in human TZM-bl cells to EC50 for wild-type HIV-1 NL4-3 infected in human TZM-bl cells. In kind it is functional.
Data set [20] concerns Human immunodeficiency virus 1. Nature of the data set: Antiviral activity against drug-resistant HIV-1 harboring Gag mutation/protease I13V/G16E/V32I/L33F/K45I/M46I/A71V/L76V/V82F/I84V mutant infected in human TZM-bl cells using virus particles harvested from 24 hrs drug-treated human CEM cells infected with virus assessed as reduction in viral infection measured after 48 hrs in TZM-bl cells by Firefly luciferase based assay. In kind it is functional, organism-based. The following applies: Human immunodeficiency virus 1, TZM-bl. The essentials: as §1

Data set [21] relates to Human immunodeficiency virus 1. The data set is described as follows: Selectivity ratio of EC50 for drug-resistant HIV-1 harboring protease L10F/V11I/I13V/V32I/L33F/K43T/M46L/I54L/A71V/V82I/I84V/L89M/T91S/Q92R mutant infected in human TZM-bl cells to EC50 for wild-type HIV-1 NL4-3 infected in human TZM-bl cells. In kind it is functional.
For data set [22], the system named is Human immunodeficiency virus 1. Nature of the data set: Antiviral activity against DRV-resistant HIV-1 infected in human TZM-bl cells using virus particles harvested from 24 hrs drug-treated human CEM cells infected with virus assessed as reduction in viral infection measured after 48 hrs in TZM-bl cells by Firefly luciferase based assay. In kind it is functional, organism-based. The following applies: Human immunodeficiency virus 1, TZM-bl. The essentials: as §1

The record followed here is ChEMBL document CHEMBL5620363, “HIV-1 protease inhibitors with a P1 phosphonate modification maintain potency against drug-resistant variants by increased interactions with flap residues” (Eur J Med Chem, 2023).

Some results are limits rather than exact numbers.

Chain of Protease (Human immunodeficiency virus 1, UniProt Q9YQ12, I84V) (Q9YQ12 entry or part of it I84V): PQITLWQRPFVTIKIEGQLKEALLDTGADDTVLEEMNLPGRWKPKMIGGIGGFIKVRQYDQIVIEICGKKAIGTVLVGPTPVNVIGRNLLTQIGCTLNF
Chain of Protease (Human immunodeficiency virus 1, UniProt Q9YQ12, A71V/I50V) (Q9YQ12 entry or part of it A71V/I50V): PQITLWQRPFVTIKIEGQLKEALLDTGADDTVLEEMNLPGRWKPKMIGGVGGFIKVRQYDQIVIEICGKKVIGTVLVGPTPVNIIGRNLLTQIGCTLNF

In the case of `CCOP(=O)(COc1ccc(C[C@H](NC(=O)O[C@H]2CO[C@H]3OCC[C@H]32)[C@H](O)CN(C[C@@H](C)CC)S(=O)(=O)c2ccc(CO)cc2)cc1)OCC`, the Ki on Protease [1] was below 5 pM; at Protease [2], below 5 pM; in data set [5], 52.9 nM; in [6], 103 nM; in data set [7], 4.98 nM. In “in vitro”, the selectivity ratio was above 3.66. For the same molecule, the EC50 in data set [3] worked out at 27.3 nM. For the same molecule, the CC50 at 48 h in data set [4] was above 100 µM.

With `CCC(CC)CN(C[C@@H](O)[C@H](Cc1ccccc1)NC(=O)O[C@H]1CO[C@H]2OCC[C@H]21)S(=O)(=O)c1ccc(OC)cc1`, the “Ratio EC50” value in data set [8] was 83; in [11], 5567; in data set [14] it was 7267; in data set [15] it was 533; in data set [16], 47; in data set [19], 267. In addition, the “Ratio EC50” value in data set [21] was 1793. Besides, the EC50 came out at 21.8 µM in data set [9]; 5.38 µM in data set [10]; 16.7 µM in data set [12]; 250 nM in data set [13]; 800 nM in data set [17]; 3 nM in [18]. In addition, the EC50 is 140 nM in [20] and 1600 nM in [22].
